According to ChEMBL document CHEMBL1208693, “Synthesis and evaluation of novel antifungal agents-quinoline and pyridine amide derivatives” (2010):
Values after ≈ are worked out from the molar mass of the structure shown.

How the values were obtained:
Type in all cases: functional
Candida albicans [1] = test: Ratio of compound MIC to Amphotericin B MIC for Candida albicans E81022
Candida albicans [2] = test: Antifungal activity against Candida albicans E81022 after 2 days by broth-microdilution method; conditions: E81022, 48 h
Procedure, shortened: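 Yeast broth microdilution following CLSI M27-A3, slightly modified. Cells were subcultured in Sabouraud dextrose broth at 35 °C for 1–2 days, then inoculated at 2×10^3–2×10^4 cells/mL. Compounds in twofold DMSO dilutions gave final concentrations of 0.05–200 µg/mL; the control was 1% DMSO. Incubation was 35 °C for 2 days. MIC was the lowest concentration with a visually prominent turbidity drop relative to control.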

Aspergillus fumigatus = test: Antifungal activity against Aspergillus fumigatus Tsukuba after 2 days by broth-microdilution method; conditions: 48 h
Procedure, shortened: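 CLSI M38-A2 broth microdilution, slightly modified. Conidia came from a one-week PDA culture at 35 °C and were stored at −80 °C. Inoculum was 2×10^3–2×10^4 conidia/mL. Compounds were serially twofold diluted from DMSO stock to final concentrations of 0.05–200 µg/mL; the control was 1% DMSO. Plates were incubated at 35 °C for 2 days. MIC was the lowest concentration giving a visually prominent turbidity decrease versus control.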

Saccharomyces cerevisiae [3] = test: Antifungal activity against Saccharomyces cerevisiae KE744 after 2 days by broth-microdilution method; conditions: KE744, 48 h
Procedure, shortened: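 S. cerevisiae strain overexpressing GWT1 from the GAPDH promoter, grown in SD ura- medium at 30 °C for 1–2 days. Modified CLSI broth microdilution used 2×10^3–2×10^4 cells/mL. Final compound concentrations were 0.05–200 µg/mL from twofold DMSO dilutions, with 1% DMSO as control. Incubation was 30 °C for 2 days. MIC was the lowest concentration visibly and prominently reducing turbidity versus control.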

Saccharomyces cerevisiae [4] = test: Ratio of MIC for Saccharomyces cerevisiae KE744 to Saccharomyces cerevisiae KE743 overexpressing GWT1
Procedure, shortened: (§1)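 Broth microdilution (modified CLSI M27-A3) on S. cerevisiae KE743 (control) and KE744 (GWT1 overexpressed from GAPDH promoter), precultured in SD ura- at 30 °C for 1–2 days. Inoculum 2 × 10^3–2 × 10^4 cells/ml. Twofold dilutions at 0.05–200 µg/mL final, from DMSO; 1% DMSO control. Incubated 30 °C, 2 days. MIC is the lowest concentration with a prominent visual turbidity decrease; KE744/KE743 MICs compared.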

Saccharomyces cerevisiae [5] = test: Antifungal activity against Saccharomyces cerevisiae KE743 […] after 2 days by broth-microdilution method; conditions: KE743, 48 h; procedure, shortened: as §1

| Compound | Ratio (Candida albicans [1]) | MIC (Candida albicans [2]) [µg/mL] | MIC (Aspergillus fumigatus) [µg/mL] | MIC (Saccharomyces cerevisiae [3]) [µg/mL] | Ratio (Saccharomyces cerevisiae [4]) | MIC (Saccharomyces cerevisiae [5]) [µg/mL] |
| --- | --- | --- | --- | --- | --- | --- |
| Nc1ncccc1C(=O)NCc1ccc(Cc2ccccc2)s1 | 2 | 0.05 (≈ 0.155 µM) | 0.78 (≈ 2.41 µM) |  |  |  |
| CCCCc1ccc(Cc2nccc3ccccc23)cc1 |  | 1.56 (≈ 5.66 µM) |  |  |  |  |
| O=C(NCc1ccc(Oc2ccccc2)s1)c1cnc2[nH]ccc2c1 | 2 | 0.39 (≈ 1.12 µM) | 3.13 (≈ 8.96 µM) | > 12.5 | >64 | 0.2 (≈ 0.572 µM) |
| Nc1ccc(C(=O)NCc2ccc(Oc3ccc(F)cc3)s2)c(N)n1 | 2 | 0.39 (≈ 1.09 µM) | 0.78 (≈ 2.18 µM) | 12.5 (≈ 34.9 µM) | 16 | 0.78 (≈ 2.18 µM) |
| O=C(NCc1ccc(Oc2cccc(F)c2)s1)c1ccc2ncccc2c1 | 2 | 0.1 (≈ 0.264 µM) | 1.56 (≈ 4.12 µM) | 3.13 (≈ 8.27 µM) | 128 | 0.025 (≈ 0.0661 µM) |
| Nc1ncccc1C(=O)NCc1ccc(Oc2cccc(F)c2)s1 | 2 | 0.05 (≈ 0.146 µM) | 0.78 (≈ 2.27 µM) | 12.5 (≈ 36.4 µM) | 128 | 0.1 (≈ 0.291 µM) |
| Nc1ccc(C(=O)NCc2ccc(Oc3ccccc3)s2)c(N)n1 | 2 | 0.78 (≈ 2.29 µM) | 1.56 (≈ 4.58 µM) | > 12.5 | >8 | 1.56 (≈ 4.58 µM) |
| OC(Cn1cncn1)(Cn1cncn1)c1ccc(F)cc1F [FLUCONAZOLE] |  | 0.39 (≈ 1.27 µM) |  | 6.25 (≈ 20.4 µM) | 1 | 6.25 (≈ 20.4 µM) |
| Nc1ccc(C(=O)NCc2ccc(Oc3cccc(F)c3)s2)cn1 |  | 1.56 (≈ 4.54 µM) |  | > 12.5 | >8 | 1.56 (≈ 4.54 µM) |
| C[C@@H]1[C@H](O)[C@@H](C)/C=C/C=C/C=C/C=C/C=C/C=C/C=C/[C@H](O[C@@H]2O[C@H](C)[C@@H](O)[C@H](N)[C@@H]2O)C[C@@H]2O[C@](O)(C[C@@H](O)C[C@@H](O)[C@H](O)CC[C@@H](O)C[C@@H](O)CC(=O)O[C@H]1C)C[C@H](O)[C@H]2C(=O)O [AMPHOTERICIN B] |  | 1.56 (≈ 1.69 µM) | 0.78 (≈ 0.844 µM) | 0.78 (≈ 0.844 µM) | 1 | 0.78 (≈ 0.844 µM) |
